# Results taken from ChEMBL document CHEMBL1127689, “Novel 4-(aryloxy)tetrahydropyridine analogs of MPTP as monoamine oxidase A and B substrates” (J Med Chem, 1994).
# B1: Amine oxidase [flavin-containing] A (Homo sapiens) (protein)
# chain: MENQEKASIAGHMFDVVVIGGGISGLSAAKLLTEYGVSVLVLEARDRVGGRTYTIRNEHVDYVDVGGAYVGPTQNRILRLSKELGIETYKVNVSERLVQYVKGKTYPFRGAFPPVWNPIAYLDYNNLWRTIDNMGKEIPTDAPWEAQHADKWDKMTMKELIDKICWTKTARRFAYLFVNINVTSEPHEVSALWFLWYVKQCGGTTRIFSVTNGGQERKFVGGSGQVSERIMDLLGDQVKLNHPVTHVDQSSDNIIIETLNHEHYECKYVINAIPPTLTAKIHFRPELPAERNQLIQRLPMGAVIKCMMYYKEAFWKKKDYCGCMIIEDEDAPISITLDDTKPDGSLPAIMGFILARKADRLAKLHKEIRKKKICELYAKVLGSQEALHPVHYEEKNWCEEQYSGGCYTAYFPPGIMTQYGRVIRQPVGRIFFAGTETATKWSGYMEGAVEAGERAAREVLNGLGKVTEKDIWVQEPESKDVPAVEITHTFWERNLPSVSGLLKIIGFSTSVTALGFVLYKYKLLPRS
# B2: Amine oxidase [flavin-containing] B (Bos taurus) (protein)
# chain: MSSKCDVVVVGGGISGMAAAKLLHDSGLNVIVLEARDRVGGRTYTLRNQKVKYVDLGGSYVGPTQNHILRLSKELGLETYKVNEVERLIHHTKGKSYPFRGSFPSVWNPITYLDHNNLWRTMDDMGREIPSDAPWKAPLAEQWDLMTMKELLDKICWTESSKQLAILFVNLCVTAEIHEVSALWFLWYVKQCGGTTRIFSTSNGGQERKFVGGSGQVSERIMDLLGDRVKLERPVIHIDQTGENVLVETLNHELYEAKYVISAVPPVLGMKIHFNPPLPMMRNQLITRVPLGSVIKSIVYYKEPFWRNMDYCGSMIIEGEEAPVAYALDDTKPDGSYPAIIGFILAHKARKLARLTKEERLKKLCDLYAKVLGSQEALHPVHYEEKNWCEEQYSGGCYTSYFPPGIMTQYGRVLRQPVGRIYFAGTETATHWSGYMEGAVEAGERAAREILHAMGKIPEDEIWLPEPESVDVPAKPITTTFLQRHLPSVPGLLKLIGLTTIFSATALGFLAHKRGLLVRI
# Tests used:
# [1] = substrate: CCCCc1ccc(OC2=CCN(C)CC2)cc1; test: (§1) Oxidation by human mono-amine oxidase MAO-A
# How it was run: (§2)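 MAO-A preparation was diluted 1:4 in 20 mM phosphate, pH 7.4, with 20% w/v glycerol and used at 0.17 μM. Four substrate concentrations were used, from 500–62.5 μM solutions in 100 mM sodium phosphate, pH 7.4, after 1 min at 37 °C. Initial rates were taken from the 324 nm amino enone absorbance, read every 3 s for 2 min, in duplicate. Km and TN came from double-reciprocal plots.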
# [2] = substrate: CN1CC=C(Cc2cc3ccccc3c3ccccc23)CC1; test: as §1; how it was run: as §2
# [3] = substrate: CN1CC=C(Oc2cc3ccccc3c3ccccc23)CC1; test: as §1; how it was run: as §2
# [4] = substrate: CN1CC=C(Oc2ccc(-c3ccccc3)cc2)CC1; test: as §1; how it was run: as §2
# [5] = substrate: CN1CC=C(Oc2ccc(C(C)(C)C)cc2)CC1; test: as §1; how it was run: as §2
# [6] = substrate: CN1CC=C(Oc2ccc(Cl)cc2Cl)CC1; test: as §1; how it was run: as §2
# [7] = substrate: CN1CC=C(Oc2ccc3ccccc3c2)CC1; test: as §1; how it was run: as §2
# [8] = substrate: CN1CC=C(Oc2cccc3ccccc23)CC1; test: as §1; how it was run: as §2
# [9] = substrate: CN1CC=C(Oc2ccccc2)CC1; test: as §1; how it was run: as §2
# [10] = substrate: CCCCc1ccc(OC2=CCN(C)CC2)cc1; test: (§3) Oxidation by bovine mono-amine oxidase B MAO-B; parameters: species or system Bos taurus
# How it was run: (§4)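 Bovine liver mitochondrial MAO-B, partially purified, at 0.087 μM. Four substrate concentrations were used, from 500–62.5 μM solutions in 100 mM sodium phosphate, pH 7.4. Each was equilibrated 1 min at 37 °C before enzyme was added. Amino enone formation was read at 324 nm every 3 s for 2 min, in duplicate. Km and TN came from Lineweaver-Burk double-reciprocal plots of initial rates.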
# [11] = substrate: CN1CC=C(Cc2ccc3ccccc3c2)CC1; test: as §3; parameters: species or system Bos taurus; how it was run: as §4
# [12] = substrate: CN1CC=C(Oc2ccc(-c3ccccc3)cc2)CC1; test: as §3; parameters: species or system Bos taurus; how it was run: as §4
# [13] = substrate: CN1CC=C(Oc2ccc(C(C)(C)C)cc2)CC1; test: as §3; parameters: species or system Bos taurus; how it was run: as §4
# [14] = substrate: CN1CC=C(Oc2ccc(Cl)cc2Cl)CC1; test: as §3; parameters: species or system Bos taurus; how it was run: as §4
# [15] = substrate: CN1CC=C(Oc2ccc3ccccc3c2)CC1; test: as §3; parameters: species or system Bos taurus; how it was run: as §4
# [16] = substrate: CN1CC=C(Oc2cccc3ccccc23)CC1; test: as §3; parameters: species or system Bos taurus; how it was run: as §4
# [17] = substrate: CN1CC=C(Oc2ccccc2)CC1; test: as §3; parameters: species or system Bos taurus; how it was run: as §4
Protein,Km [1] [µM],Km [2] [µM],Km [3] [µM],Km [4] [µM],Km [5] [µM],Km [6] [µM],Km [7] [µM],Km [8] [µM],Km [9] [µM],Km [10] [µM],Km [11] [µM],Km [12] [µM],Km [13] [µM],Km [14] [µM],Km [15] [µM],Km [16] [µM],Km [17] [µM]
B1,51,480,278,101,130,29,77,144,55,,,,,,,,
B2,,,,,,,,,,84,892,284,56,167,274,143,58
